These results are taken from ChEMBL document CHEMBL1287677, “Antimalarial histone deacetylase inhibitors containing cinnamate or NSAID components” (Bioorg Med Chem Lett, 2010).

One data set has as its system Plasmodium falciparum. Description: Antimalarial activity against drug-sensitive ring-stage Plasmodium falciparum 3D7 infected in human O+ erythrocytes assessed as inhibition of parasite growth by [3H]hypoxanthine incorporation assay. It counts as functional, organism-based.
In another data set the test system is NFF. Briefly: Cytotoxicity against human NFF after 96 hrs by sulforhodamine B assay. It counts as cell-based. For orientation: Sulforhodamine B stains cellular protein and so reports cell mass.
Data set [1] is described as follows: Selectivity index, ratio of IC50 for human NFF to IC50 for drug-sensitive ring-stage Plasmodium falciparum 3D7. In short, it runs like this:
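Ratio computed as NFF IC50 divided by 3D7 IC50. Each IC50 is the mean of three experiments.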

Data set [2] is described as follows: Selectivity index, ratio of IC50 for human HeLa cells to IC50 for drug-sensitive ring-stage Plasmodium falciparum 3D7. It counts as toxicity, cell-based. Conditions: read-out: Selectivity Index.
Data set [3] concerns the target T1, Histone deacetylase (Plasmodium falciparum 3D7) (UniProt Q7K6A1).
T1 sequence (whole entry): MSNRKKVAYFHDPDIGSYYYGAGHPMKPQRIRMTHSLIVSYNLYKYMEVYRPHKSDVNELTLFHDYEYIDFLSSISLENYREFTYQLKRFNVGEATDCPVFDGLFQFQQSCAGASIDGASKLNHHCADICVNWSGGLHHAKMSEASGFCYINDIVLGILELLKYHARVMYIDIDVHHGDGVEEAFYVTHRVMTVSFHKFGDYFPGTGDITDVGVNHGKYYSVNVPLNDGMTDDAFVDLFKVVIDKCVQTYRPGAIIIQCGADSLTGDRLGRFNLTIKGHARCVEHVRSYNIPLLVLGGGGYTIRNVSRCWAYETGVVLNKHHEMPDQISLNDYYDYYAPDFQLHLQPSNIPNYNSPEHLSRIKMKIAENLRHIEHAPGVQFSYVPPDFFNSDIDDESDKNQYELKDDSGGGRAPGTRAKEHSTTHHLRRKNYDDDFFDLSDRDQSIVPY
Description: Inhibition of trophozoite stage of Plasmodium falciparum 3D7 HDAC1 in infected-human erythrocytes assessed as histone H4 hyperacetylation at 20 to 100 nM after 3.5 hrs by Western blot analysis. It counts as cell-based. Summed up: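 P. falciparum 3D7-infected erythrocytes exposed to 20 and 100 nM compound for 3.5 h. Vehicle controls (0.1% DMSO) sampled at start and at 3.5 h. Total protein extracted and run on 15% SDS–PAGE. Histone H4 hyperacetylation read by Western blot with polyclonal anti-tetra-acetyl histone H4 antiserum. Loading checked by Coomassie staining of a matched gel.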
In general terms: A western blot detects proteins with antibodies after separation by electrophoresis.

For data set [4], the target named is T1, Histone deacetylase (Plasmodium falciparum 3D7). Briefly: (§1) Inhibition of Plasmodium falciparum 3D7 HDAC1 in infected-human erythrocytes assessed as histone H4 hyperacetylation after 1.5 hrs by SDS-PAGE analysis. It counts as cell-based.
For a further data set, the target named is T2, Histone deacetylase (Plasmodium falciparum 3D7, UniProt Q7K6A1).
T2 sequence (Q7K6A1 whole entry): T1 sequence (whole entry)
The data set is described as §1. It counts as cell-based.

Activity calls are given as the source filed them. The rule behind the calls is not given here.

Usually IC50 stands for the midpoint of a concentration-inhibition curve. As usually defined, the IC90 is the concentration needed for an effect of 90%. As to `O=C(/C=C/c1ccc(OCc2ccc(Br)cc2)cc1)N[C@@H](CCCCCC(=O)NO)C(=O)Nc1cccc2cccnc12`, in the data set on Plasmodium falciparum, the concentration for half-maximal inhibition (IC50) stood at 0.357 µM and the IC90 stood at 0.687 µM.

In the case of `CC(C(=O)N[C@@H](CCCCCC(=O)NO)C(=O)Nc1cccc2cccnc12)c1ccc(N2Cc3ccccc3C2=O)cc1` (stereo partly specified), in the data set with Plasmodium falciparum, the IC50 amounted to 0.032 µM and the concentration for an effect of 90% (IC90) stood at 0.065 µM.

Consider `CCCCOc1ccc(/C=C/C(=O)N[C@@H](CCCCCC(=O)NO)C(=O)Nc2cccc3cccnc23)cc1`, for which, in the data set with Plasmodium falciparum, the IC50 worked out at 0.184 µM and the concentration for an effect of 90% (IC90) was 0.373 µM.

With `Cc1ccc(C(=O)c2ccc(CC(=O)N[C@@H](CCCCCC(=O)NO)C(=O)Nc3cccc4cccnc34)n2C)cc1`, in the data set with Plasmodium falciparum, the IC50 is 0.047 µM and the concentration for an effect of 90% (IC90) was determined as 0.102 µM.

For `CC(C)c1ccc(NC(=O)[C@H](CCCCCC(=O)NO)NC(=O)c2ccc(N(C)C)cc2)cc1`, in the data set on Plasmodium falciparum, the IC50 was 0.022 µM.

As for `COc1cc(/C=C/C(=O)N[C@@H](CCCCCC(=O)NO)C(=O)Nc2cccc3cccnc23)cc(OC)c1O`, in the data set on Plasmodium falciparum, the IC50 was 0.014 µM and the IC90 is 0.026 µM.

As for `COc1ccc2[nH]c(C)c(CC(=O)N[C@@H](CCCCCC(=O)NO)C(=O)Nc3cccc4cccnc34)c2c1`, the IC50 in the data set on Plasmodium falciparum was 0.013 µM; with NFF, 0.26 µM. The IC90 in the data set with Plasmodium falciparum was found to be 0.022 µM. The “Selectivity Index” value in data set [1] came to 20. Also, the selectivity ratio in data set [2] is 17. Further, the inhibition result in data set [3] was “Active”.

`CN(C)c1ccc(C(=O)N[C@@H](CCCCCC(=O)NO)C(=O)Nc2cccc3ccccc23)cc1`: in the data set on Plasmodium falciparum, the IC50 was determined as 0.021 µM.

On to `COc1ccc(/C=C/C(=O)N[C@@H](CCCCCC(=O)NO)C(=O)Nc2cccc3cccnc23)cc1OC`, for which, in the data set on Plasmodium falciparum, the IC50 stood at 0.034 µM and the IC90 was 0.061 µM.

For `CC(C)CCOc1cccc(/C=C/C(=O)N[C@@H](CCCCCC(=O)NO)C(=O)Nc2cccc3cccnc23)c1`, in the data set with Plasmodium falciparum, the 50% inhibitory concentration (IC50) is > 1 µM and the IC90 was > 1 µM.

Take `Cc1cccc(Nc2ccccc2C(=O)N[C@@H](CCCCCC(=O)NO)C(=O)Nc2cccc3cccnc23)c1C`: in the data set with Plasmodium falciparum, the IC50 worked out at 0.051 µM and the IC90 turned out to be 0.089 µM.

Regarding `O=C(/C=C/c1ccc(OC/C=C/c2ccccc2)cc1)N[C@@H](CCCCCC(=O)NO)C(=O)Nc1cccc2cccnc12`, in the data set on Plasmodium falciparum, the IC50 was 0.453 µM and the IC90 worked out at 0.827 µM.

As to `Cc1ccc(COc2ccc(/C=C/C(=O)N[C@@H](CCCCCC(=O)NO)C(=O)Nc3cccc4cccnc34)cc2)cc1`, in the data set on Plasmodium falciparum, the IC50 is 0.153 µM and the IC90 came to 0.375 µM.

Turning to `O=C(CCCCC[C@H](NC(=O)c1cc2ccccc2[nH]1)C(=O)Nc1cccc2cccnc12)NO`, in data set [4], the inhibition entry was “Dose-dependent effect”. The IC50 at Histone deacetylase was 0.078 µM.

Regarding `O=C(/C=C/c1ccco1)N[C@@H](CCCCCC(=O)NO)C(=O)Nc1cccc2cccnc12`, in the data set with Plasmodium falciparum, the IC50 was 0.015 µM and the IC90 was found to be 0.027 µM.

Turning to `O=C(CCCCC[C@H](NC(=O)c1ccccc1O)C(=O)Nc1cccc2cccnc12)NO`, in the data set with Plasmodium falciparum, the concentration for half-maximal inhibition (IC50) worked out at 0.115 µM and the IC90 came out at 0.214 µM.

Consider `CN(C)c1ccc(C(=O)N[C@@H](CCCCCC(=O)NO)C(=O)Nc2ccccc2Cc2ccccc2)cc1`, for which the IC50 in the data set with Plasmodium falciparum turned out to be 0.005 µM. The inhibition result in data set [3] is “Active”.

As to `O=C(CCCCC[C@H](NC(=O)Cc1ccccc1Nc1c(Cl)cccc1Cl)C(=O)Nc1cccc2cccnc12)NO`, in the data set on Plasmodium falciparum, the half-maximal inhibitory concentration (IC50) came out at 0.065 µM and the 90% effect concentration (IC90) was 0.119 µM.

For the compound `O=C(/C=C/c1ccc(Oc2ccccc2)cc1)N[C@@H](CCCCCC(=O)NO)C(=O)Nc1cccc2cccnc12`, in the data set with Plasmodium falciparum, the IC50 is 0.156 µM.

For the compound `O=C(/C=C/c1cccc(Br)c1)N[C@@H](CCCCCC(=O)NO)C(=O)Nc1cccc2cccnc12`, the 50% inhibitory concentration (IC50) in the data set on Plasmodium falciparum is 0.05 µM.

Turning to `COc1ccc(CCNC(=O)[C@H](CCCCCC(=O)NO)NC(=O)c2ccc(N(C)C)cc2)cc1OC`, in the data set on Plasmodium falciparum, the concentration for half-maximal inhibition (IC50) stood at 0.101 µM.

As for `COc1ccc2cc([C@H](C)C(=O)N[C@@H](CCCCCC(=O)NO)C(=O)Nc3cccc4cccnc34)ccc2c1`, the results for the IC50 in the data set with Plasmodium falciparum and with NFF were 0.014 µM and 0.169 µM, respectively. In the data set on Plasmodium falciparum, the IC90 was determined as 0.024 µM. For the same compound, in data set [1], the “Selectivity Index” value is 12. For the same compound, the selectivity ratio in data set [2] came to 17. For the same compound, the inhibition entry in data set [3] was “Active”.

As for `CN(C)c1ccc(C(=O)N[C@@H](CCCCCC(=O)NO)C(=O)Nc2cccc3cccnc23)cc1`, the “Selectivity Index” value in data set [1] was found to be 30. Further, the selectivity ratio in data set [2] was 17.

Take `COc1cc(/C=C/C(=O)N[C@@H](CCCCCC(=O)NO)C(=O)Nc2cccc3cccnc23)cc(OC)c1OC`: in the data set on Plasmodium falciparum, the IC50 came out at 0.052 µM.

As for `CC(C(=O)N[C@@H](CCCCCC(=O)NO)C(=O)Nc1cccc2cccnc12)c1ccc(-c2ccccc2)c(F)c1` (stereo partly specified), in the data set on Plasmodium falciparum, the IC50 was determined as 0.042 µM and the IC90 was 0.076 µM.

On to `CC(C)CCOc1ccc(/C=C/C(=O)N[C@@H](CCCCCC(=O)NO)C(=O)Nc2cccc3cccnc23)cc1`, for which, in the data set with Plasmodium falciparum, the half-inhibitory concentration (IC50) was determined as 0.217 µM and the IC90 is 0.536 µM.

For the compound `O=C(/C=C/c1ccccc1)N[C@@H](CCCCCC(=O)NO)C(=O)Nc1cccc2cccnc12`, in data set [4], the inhibition result is “Dose-dependent effect”. The IC50 on Histone deacetylase came to 0.087 µM.

Consider `O=C(/C=C/c1cccc(OC/C=C/c2ccccc2)c1)N[C@@H](CCCCCC(=O)NO)C(=O)Nc1cccc2cccnc12`, for which, in the data set with Plasmodium falciparum, the IC50 was determined as 0.4 µM and the IC90 stood at 0.805 µM.

Regarding `C[C@@H]1CC[C@H]2[C@@H](C)C(=O)O[C@@H]3O[C@@]4(C)CC[C@@H]1[C@]32OO4`, in data set [3], the inhibition entry was “inactive”.

With `CC1=C(CC(=O)N[C@@H](CCCCCC(=O)NO)C(=O)Nc2cccc3cccnc23)c2cc(F)ccc2C1=Cc1ccc(S(C)=O)cc1` (stereo partly specified), in the data set with Plasmodium falciparum, the IC50 stood at 0.035 µM and the IC90 was 0.035 µM.
